Measurements taken from ChEMBL document CHEMBL1122720, “Synthesis and neuroleptic activity of N-[(1-ethyl-2-pyrrolidinyl)methyl]-2-methoxy-5-sulfonamidobenzamide s” (J Med Chem, 1984).

Key:
Canis familiaris = assay: Inhibition of apomorphine induced emesis in dogs following p.o. administration.; assay type: functional; conditions: Canis lupus familiaris, po
In short: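 Dogs were fasted and dosed 1 h before apomorphine 0.1 mg/kg s.c. Vomits within 30 min were counted and compared with the same dog's count 2 weeks earlier. ED50 was found by the up-and-down method.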

Mus musculus = assay: Inhibition of apomorphine induced climbing in mice following p.o. administration.; assay type: functional; conditions: po
In short: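 Mice in two to three groups of 10 got the drug orally as a gum arabic suspension, then apomorphine 1 mg/kg s.c. 60 min later. Each mouse was caged in wire mesh and watched for 3 min from 20 min after apomorphine for wall-climbing, judged against a control group. ED50 (mg/kg) came from regression analysis.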

[1] = Toxicity in mice following p.o. administration.; assay type: organism-based; conditions: mouse, in vivo, po
In short: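 Groups of 10 mice received the drug orally. Deaths were scored on day 7 after dosing, and LD50 (mg/kg) was obtained by graphical interpolation.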

Structure (SMILES) | ED50 (Canis familiaris) [mg/kg] | ED50 (Mus musculus) [mg/kg] | LD50 [1] [mg/kg]
CCN1CCCC1CNC(=O)c1cc(N(C)S(N)(=O)=O)c(C)cc1OC (stereo unspecified) | 1 | > 50 | > 1000
CCN1CCCC1CNC(=O)c1cc(NS(N)(=O)=O)c(Cl)cc1OC (stereo unspecified) | 1 | > 50 | > 1000
CCN1CCCC1CNC(=O)c1cc(NS(C)(=O)=O)c(Cl)cc1OC (stereo unspecified) | 0.1 | 9.1 | > 1000
CCN1CCCC1CNC(=O)c1cc(N(C)S(=O)(=O)N(C)C)c(C)cc1OC (stereo unspecified) | 1 | > 50 | 750
CCN1CCCC1CNC(=O)c1cc(S(N)(=O)=O)ccc1OC (stereo unspecified) [SULPIRIDE] | 0.09 | 174 | > 3000
CCN1CCCC1CNC(=O)c1cc(N(C)S(C)(=O)=O)ccc1OC (stereo unspecified) | 0.17 | 22.9 | > 1000
CCN1CCCC1CNC(=O)c1cc(N(C)S(C)(=O)=O)c(Cl)cc1OC (stereo unspecified) | 0.1 | 7.7 | > 500
CCN1CCCC1CNC(=O)c1cc(N(C)S(=O)(=O)N(C)C)c(Cl)cc1OC (stereo unspecified) | 0.1 | 31.8 | 750
CCN1CCCC1CNC(=O)c1cc(N(C)S(N)(=O)=O)ccc1OC (stereo unspecified) | 1 | > 50 | > 1000
CCN1CCCC1CNC(=O)c1cc(NS(C)(=O)=O)ccc1OC (stereo unspecified) | 2 | > 50 | > 500
CCN1CCCC1CNC(=O)c1cc(NS(C)(=O)=O)c(C)cc1OC (stereo unspecified) | 1 | 35.6 | 750
CCN1CCCC1CNC(=O)c1cc(NS(=O)(=O)N(C)C)c(C)cc1OC (stereo unspecified) | 0.05 | 13.3 | > 1000
CCN1CCCC1CNC(=O)c1cc(NS(N)(=O)=O)ccc1OC (stereo unspecified) | 10 | > 50 | > 1000
CCN1CCCC1CNC(=O)c1cc(N(C)S(=O)(=O)N(C)C)ccc1OC (stereo unspecified) | 1 | 36.2 | 750
CCN1CCCC1CNC(=O)c1cc(NS(=O)(=O)NC)c(C)cc1OC (stereo unspecified) | > 1 | > 50 | > 1000
CCN1CCCC1CNC(=O)c1cc(NS(=O)(=O)N(C)C)ccc1OC (stereo unspecified) | 1 | > 50 | 750
CCN1CCCC1CNC(=O)c1cc(NS(=O)(=O)N(C)C)c(Cl)cc1OC (stereo unspecified) | 0.05 | 8.3 | > 1000
CCN1CCCC1CNC(=O)c1cc(NS(=O)(=O)NC)c(Cl)cc1OC (stereo unspecified) | > 1 | > 50 | > 1000
CCN1CCCC1CNC(=O)c1cc(N(C)S(C)(=O)=O)c(C)cc1OC (stereo unspecified) | 1 | 26.1 | > 1000
CCN1CCCC1CNC(=O)c1cc(NS(N)(=O)=O)c(C)cc1OC (stereo unspecified) | > 1 | > 50 | > 1000
CCN1CCCC1CNC(=O)c1cc(NS(=O)(=O)NC)ccc1OC (stereo unspecified) | > 1 | > 50 | > 1000
CCN1CCCC1CNC(=O)c1cc(N(C)S(N)(=O)=O)c(Cl)cc1OC (stereo unspecified) | 1 | > 50 | > 1000
